# ChEMBL document CHEMBL1153936, “Synthesis and pharmacological evaluation of (2-oxaadamant-1-yl)amines” (Bioorg Med Chem, 2009)
# Active and inactive are the calls of the source. The calls are words filed in the database; no cut-off is given here.
# How the values were obtained:
# [1] = Antagonist activity against glutamate receptor in rat cerebellar granule neurons assessed as inhibition of glutamate-induced increase in intracellular calcium level by Fura-2 AM dye based fluorimetry; type: functional, cell-based
# Procedure, shortened: (§1)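 Primary cerebellar granule neurons were grown on poly-L-lysine-coated glass coverslips and used after 7–14 days in vitro. Cells were loaded with 6 μM Fura-2 AM for 45 min. Fluorometry was done in Locke-Hepes buffer at 37 °C with mild agitation, recorded over 1200 s. Cells were stimulated with NMDA or glutamate at 100 μM plus 10 μM glycine. Test compound was then added at cumulative rising concentrations. IC50 came from variable-slope nonlinear regression of % inhibition. Values are means ± SEM, n ≥ 3 separate experiments on three culture batches.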
# [2] = system: Trypanosoma brucei; assay: Antitrypanosomal activity against Trypanosoma brucei 427 assessed as parasite growth inhibition up to 5 mg/mL after 48 hrs; type: functional, organism-based
# [3] = molecular target: Glutamate NMDA receptor; assay: Antagonist activity against NMDA receptor in rat cerebellar granule neurons assessed as inhibition of NMDA -induced increase in intracellular calcium level by Fura-2 AM dye based fluorimetry; type: functional, cell-based; procedure, shortened: as §1
# [4] = system: Trypanosoma brucei; assay: Antitrypanosomal activity against Trypanosoma brucei 427 assessed as parasite growth inhibition after 48 hrs; type: functional, organism-based; details: Trypanosoma brucei, 427, 48 h
# [5] = system: Respiratory syncytial virus; assay: Antiviral activity against Respiratory syncytial virus assessed as inhibition of viral replication; type: functional, organism-based
# Procedure, shortened: (§2)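 Cell-culture virus replication assays. Inhibition of viral replication and compound cytotoxicity were scored by microscopic examination, then confirmed by a colorimetric MTS cell viability assay.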
# [6] = system: Influenza A virus; assay: Antiviral activity against Influenza A virus (A/Puerto Rico/8/34(H1N1)) assessed as inhibition of viral replication; type: functional, organism-based; details: A/Puerto Rico/8/1934(H1N1)
# Procedure, shortened: (§3)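 Cell-culture virus replication assay. Inhibition of virus-induced effects and compound cytotoxicity were scored by microscopic examination and confirmed by colorimetric MTS cell-viability readout.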
# [7] = system: Mammalian orthoreovirus 1; assay: Antiviral activity against Reovirus 1 assessed as inhibition of viral replication; type: functional, organism-based; procedure, shortened: as §2
# [8] = system: Punta Toro virus; assay: Antiviral activity against Punta Toro virus assessed as inhibition of viral replication; type: functional, organism-based; procedure, shortened: as §2
# [9] = system: Influenza A virus H3N2; assay: Antiviral activity against Influenza A virus (A/Hong Kong/7/1987(H3N2)) assessed as inhibition of viral replication; type: functional, organism-based; procedure, shortened: as §3
# [10] = system: Human alphaherpesvirus 1; assay: Antiviral activity against HSV1 assessed as inhibition of viral replication; type: functional, organism-based; procedure, shortened: as §2
# [11] = system: Coxsackievirus B4; assay: Antiviral activity against Coxsackievirus B4 assessed as inhibition of viral replication; type: functional, organism-based; procedure, shortened: as §2
# [12] = system: Feline coronavirus; assay: Antiviral activity against Feline coronavirus assessed as inhibition of viral replication; type: functional, organism-based; procedure, shortened: as §2
# [13] = system: Human respirovirus 3; assay: Antiviral activity against parainfluenza virus 3 assessed as inhibition of viral replication; type: functional, organism-based; procedure, shortened: as §2
# [14] = system: Human alphaherpesvirus 2; assay: Antiviral activity against HSV2 assessed as inhibition of viral replication; type: functional, organism-based; procedure, shortened: as §2
# [15] = system: Influenza B virus; assay: Antiviral activity against Influenza B virus (B/Hong Kong/05/1972) assessed as inhibition of viral replication; type: functional, organism-based; procedure, shortened: as §3
# [16] = system: Vesicular stomatitis virus; assay: Antiviral activity against Vesicular stomatitis virus assessed as inhibition of viral replication; type: functional, organism-based; procedure, shortened: as §3
# [17] = system: Vaccinia virus; assay: Antiviral activity against Vaccinia virus assessed as inhibition of viral replication; type: functional, organism-based; details: Orthopoxvirus vaccinia; procedure, shortened: as §3
# [18] = system: Sindbis virus; assay: Antiviral activity against Sindbis virus assessed as inhibition of viral replication; type: functional, organism-based; procedure, shortened: as §2
smiles,measurement,setting,value
CN(Cc1ccccc1)C12CC3CC(CC(C3)O1)C2,IC50,[1],> 500 µM
same,Activity,[2],inactive
same,IC50,[3],> 200 µM
CCC12CC3CC(CC(N)(C3)O1)C2,IC50,[1],223 µM
same,IC50,[3],83 µM
CCN(CC)C12CC3CC(CC(CC)(C3)O1)C2,IC50,[1],22 µM
same,IC50,[3],14 µM
CCC12CC3CC(C1)CC(NN)(C3)O2,IC50,[1],> 500 µM
CC12CC3CC(C1)CC(N)(C3)O2,IC50,[1],> 500 µM
same,IC50,[3],> 200 µM
NC12CC3CC(CC(C3)C1)C2 [AMANTADINE],IC50,[4],> 130 µM
CC(N)C12CC3CC(CC(C3)C1)C2 (stereo not given) [RIMANTADINE],IC90,[4],14 µM
CN(CCc1ccccc1)C12CC3CC(CC(C3)O1)C2,IC50,[1],> 500 µM
same,Activity,[2],inactive
same,IC50,[3],> 200 µM
NNC12CC3CC(C1)CC(c1ccccc1)(C3)O2,IC50,[1],> 500 µM
c1ccc(CCNC23CC4CC(CC(C4)O2)C3)cc1,IC50,[1],> 500 µM
same,Activity,[2],inactive
same,IC50,[3],> 200 µM
CN(C)C12CC3CC(CC(C)(C3)O1)C2,IC50,[1],> 500 µM
same,IC50,[3],> 200 µM
same,IC50,[4],3.97 µM
same,IC90,[4],6.82 µM
CC12CC3CC(C1)CC(NN)(C3)O2,IC50,[1],> 500 µM
same,IC50,[3],> 200 µM
NC12CC3CC(CC(C3)O1)C2,Activity,[5],inactive
same,Activity,[6],inactive
same,Activity,[7],inactive
same,Activity,[8],inactive
same,IC50,[1],> 500 µM
same,Activity,[9],inactive
same,Activity,[10],inactive
same,Activity,[11],inactive
same,Activity,[2],inactive
same,Activity,[12],inactive
same,Activity,[13],inactive
same,IC50,[3],> 200 µM
same,Activity,[14],inactive
same,Activity,[15],inactive
same,Activity,[16],inactive
same,Activity,[17],inactive
same,Activity,[18],inactive
CCC12CC3CC(C1)CC(N(C)C)(C3)O2,IC50,[1],106 µM
same,IC50,[3],55 µM
same,IC50,[4],10.9 µM
same,IC90,[4],15.5 µM
CCC12CC3CC(C1)CC(NCc1ccccc1)(C3)O2,IC50,[1],> 500 µM
same,IC50,[3],> 200 µM
NC12CC3CC(C1)CC(C1CCCCC1)(C3)O2,Activity,[5],inactive
same,Activity,[6],inactive
same,Activity,[7],inactive
same,Activity,[8],inactive
same,IC50,[1],> 500 µM
same,Activity,[9],inactive
same,Activity,[10],inactive
same,Activity,[11],inactive
same,Activity,[12],inactive
same,Activity,[13],inactive
same,IC50,[3],94 µM
same,Activity,[14],inactive
same,Activity,[15],inactive
same,Activity,[16],inactive
same,Activity,[17],inactive
same,Activity,[18],inactive
CCC12CC3CC(C1)CC(NC)(C3)O2,Activity,[5],inactive
same,Activity,[6],inactive
same,Activity,[7],inactive
same,Activity,[8],inactive
same,IC50,[1],108 µM
same,Activity,[9],inactive
same,Activity,[10],inactive
same,Activity,[11],inactive
same,Activity,[12],inactive
same,Activity,[13],inactive
same,IC50,[3],32 µM
same,Activity,[14],inactive
same,Activity,[15],inactive
same,Activity,[16],inactive
same,Activity,[17],inactive
same,Activity,[18],inactive
c1ccc(CN(Cc2ccccc2)C23CC4CC(CC(C4)O2)C3)cc1,IC50,[1],> 500 µM
same,Activity,[2],inactive
same,IC50,[3],> 200 µM
c1ccc(CNC23CC4CC(CC(C4)O2)C3)cc1,Activity,[5],inactive
same,Activity,[6],inactive
same,Activity,[7],inactive
same,Activity,[8],inactive
same,IC50,[1],> 500 µM
same,Activity,[9],inactive
same,Activity,[10],inactive
same,Activity,[11],inactive
same,Activity,[2],inactive
same,Activity,[12],inactive
same,Activity,[13],inactive
same,IC50,[3],> 200 µM
same,Activity,[14],inactive
same,Activity,[15],inactive
same,Activity,[16],inactive
same,Activity,[17],inactive
same,Activity,[18],inactive
NC12CC3CC(C1)CC(c1ccccc1)(C3)O2,Activity,[5],inactive
same,Activity,[6],inactive
same,Activity,[7],inactive
same,Activity,[8],inactive
same,IC50,[1],350 µM
same,Activity,[9],inactive
same,Activity,[10],inactive
same,Activity,[11],inactive
same,Activity,[12],inactive
same,Activity,[13],inactive
same,IC50,[3],226 µM
same,Activity,[14],inactive
same,Activity,[15],inactive
same,Activity,[16],inactive
same,Activity,[17],inactive
same,Activity,[18],inactive
CCC12CC3CC(C1)CC(N(C)Cc1ccccc1)(C3)O2,IC50,[1],> 500 µM
same,IC50,[3],> 200 µM
CNC12CC3CC(CC(C3)O1)C2,Activity,[5],inactive
same,Activity,[6],inactive
same,Activity,[7],inactive
same,Activity,[8],inactive
same,IC50,[1],> 500 µM
same,Activity,[9],inactive
same,Activity,[10],inactive
same,Activity,[11],inactive
same,Activity,[2],inactive
same,Activity,[12],inactive
same,Activity,[13],inactive
same,IC50,[3],> 200 µM
same,Activity,[14],inactive
same,Activity,[15],inactive
same,Activity,[16],inactive
same,Activity,[17],inactive
same,Activity,[18],inactive
